The text below walks through data of ChEMBL document CHEMBL2375233, “Cytotoxic phorbol esters of Croton tiglium” (J Nat Prod, 2013).

Molecules are shown by their SMILES.

The subject of the assay is SNU-387. As to the kind of experiment: Cytotoxicity against human SNU387 cells after 48 hrs by MTT assay. It counts as functional, cell-based. The conditions noted are these: SNU-387, 48 h. Put shortly: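 SNU387 hepatoma cells (Shanghai Cell Bank) grown in RPMI1640 with 10% FBS, seeded in 96-well plates and exposed to test compounds at various concentrations for 48 h. Viability read by MTT, absorbance at 570 nm. IC50 calculated from concentration-response; samples assayed in triplicate, paclitaxel as positive control.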
Take `CCCCCCCCCCCC(=O)O[C@@]12[C@H](OC(C)=O)[C@@H](C)[C@@]3(O)[C@@H](C=C(CO)C[C@]4(O)C(=O)C(C)=C[C@@H]34)[C@@H]1C2(C)C`: the IC50 is greater than 10 µM.
As for `CCC(C)C(=O)O[C@@H]1[C@@H](C)[C@@]2(O)[C@@H](C=C(CO)C[C@]3(O)C(=O)C(C)=C[C@@H]23)[C@@H]2C(C)(C)[C@]12OC(=O)C(C)C` (stereo not given in full), the figure is greater than 10 µM; as for `C/C=C(\C)C(=O)O[C@@H]1[C@@H](C)[C@@]2(O)[C@@H](C=C(CO)C[C@]3(O)C(=O)C(C)=C[C@@H]23)[C@@H]2C(C)(C)[C@]12OC(=O)CC`, greater than 10.2 µM; as for `C/C=C(\C)C(=O)O[C@@H]1[C@@H](C)[C@@]2(O)[C@@H](C=C(CO)C[C@]3(O)C(=O)C(C)=C[C@@H]23)[C@@H]2C(C)(C)[C@]12OC(=O)C(C)CC` (stereo not given in full), 8.7 µM.
In the case of `CCCCCCCC/C=C\CCCCCCCC(=O)OCC1=C[C@H]2[C@@H]3C(C)(C)[C@]3(OC(C)=O)[C@H](O)[C@@H](C)[C@]2(O)[C@@H]2C=C(C)C(=O)[C@@H]2C1`, the IC50 was 6.6 µM.
The compound `CCCCC/C=C\C/C=C\CCCCCCCC(=O)OCC1=C[C@H]2[C@@H]3C(C)(C)[C@]3(OC(C)=O)[C@H](O)[C@@H](C)[C@]2(O)[C@@H]2C=C(C)C(=O)[C@@]2(O)C1` registered an IC50 of 3.4 µM.
Compound `CCCCCCCCCCCCCC(=O)O[C@@H]1[C@@H](C)[C@@]2(O)[C@@H](C=C(CO)C[C@]3(O)C(=O)C(C)=C[C@@H]23)[C@@H]2C(C)(C)[C@]12OC(C)=O` [PHORBOL MYRISTATE ACETATE] registered an IC50 greater than 10 µM.
For the compound `C/C=C(\C)C(=O)O[C@@H]1[C@@H](C)[C@]2(O)[C@@H]3C=C(C)C(=O)[C@@H]3CC(CO)=C[C@H]2[C@@H]2C(C)(C)[C@]12OC(=O)C(C)CC` (stereo not given in full), the IC50 was greater than 10 µM.
As for `CC(=O)O[C@H]1C(=O)[C@@]2(C)[C@H]([C@H](OC(=O)c3ccccc3)[C@]3(O)C[C@H](OC(=O)[C@H](O)[C@@H](NC(=O)c4ccccc4)c4ccccc4)C(C)=C1C3(C)C)[C@]1(OC(C)=O)CO[C@@H]1C[C@@H]2O` [PACLITAXEL], the figure is 0.27 µM.
In the case of `C/C=C(\C)C(=O)O[C@@H]1[C@@H](C)[C@]2(O)[C@@H]3C=C(C)C(=O)[C@@H]3CC(CO)=C[C@H]2[C@@H]2C(C)(C)[C@]12OC(=O)Cc1ccccc1` it was greater than 10 µM; in that of `CCCCC/C=C\C/C=C\CCCCCCCC(=O)OCC1=C[C@H]2[C@@H]3C(C)(C)[C@]3(OC(C)=O)[C@H](O)[C@@H](C)[C@]2(O)[C@@H]2C=C(C)C(=O)[C@@H]2C1`, 8.1 µM.
For `CCCCCCCC/C=C\CCCCCCCC(=O)OCC1=C[C@H]2[C@@H]3C(C)(C)[C@]3(OC(C)=O)[C@H](O)[C@@H](C)[C@]2(O)[C@@H]2C=C(C)C(=O)[C@@]2(O)C1`, the IC50 is 1.2 µM.
As for `CCCCCCCCCCCC(=O)O[C@@]12[C@H](OC(=O)C(C)CC)[C@@H](C)[C@@]3(O)[C@@H](C=C(CO)C[C@]4(O)C(=O)C(C)=C[C@@H]34)[C@@H]1C2(C)C` (stereo not given in full), the figure is greater than 10 µM.
As for `C/C=C(\C)C(=O)O[C@@]12[C@H](OC(=O)C(C)CC)[C@@H](C)[C@@]3(O)[C@@H](C=C(CO)C[C@]4(O)C(=O)C(C)=C[C@@H]34)[C@@H]1C2(C)C` (stereo not given in full), the figure is greater than 10 µM; as for `C/C=C(\C)C(=O)O[C@@H]1[C@@H](C)[C@]2(O)[C@@H]3C=C(C)C(=O)[C@@H]3CC(CO)=C[C@H]2[C@@H]2C(C)(C)[C@]12OC(C)=O`, greater than 10 µM.
In turn, `C/C=C(\C)C(=O)O[C@@H]1[C@@H](C)[C@]2(O)[C@@H]3C=C(C)C(=O)[C@@H]3CC(CO)=C[C@H]2[C@@H]2C(C)(C)[C@]12OC(=O)C(C)C` displayed a concentration for half-maximal inhibition (IC50) greater than 10 µM.
In the case of `CCCCCCCCCC(=O)O[C@@]12[C@H](OC(C)=O)[C@@H](C)[C@@]3(O)[C@@H](C=C(CO)C[C@]4(O)C(=O)C(C)=C[C@@H]34)[C@@H]1C2(C)C` it was greater than 10 µM; in that of `CCCCCCCCCCCCCCCC(=O)O[C@@H]1[C@@H](C)[C@@]2(O)[C@@H](C=C(CO)C[C@]3(O)C(=O)C(C)=C[C@@H]23)[C@@H]2C(C)(C)[C@]12OC(C)=O`, greater than 10 µM.
In the case of `C/C=C(\C)C(=O)O[C@@H]1[C@@H](C)[C@]2(O)[C@@H]3C=C(C)C(=O)[C@@H]3CC(CO)=C[C@H]2[C@@H]2C(C)(C)[C@]12OC(=O)CCCCCCCCC` it was greater than 10 µM.
For the compound `C/C=C(\C)C(=O)O[C@@H]1[C@@H](C)[C@@]2(O)[C@@H](C=C(CO)C[C@]3(O)C(=O)C(C)=C[C@@H]23)[C@@H]2C(C)(C)[C@]12OC(=O)C(C)C`, the IC50 is greater than 10 µM.

As a reminder, the IC50 is the concentration that gives 50% inhibition. Lower therefore signals greater potency.
